Assay results taken from publication PMC2217202 (The Journal of General Physiology, 2000).
Where two headings read alike, the source gives them in different places.

Columns and labels:
[1] = target: T1, AE1 (band 3) protein in human red blood cells (Homo sapiens, UniProt P02730); assay: Inhibition of 36Cl exchange flux at 0°C after equilibration with WW781; assay type: cell-based; conditions: for IC50: read-out: K eqW, 0°C, mean ± SEM
T1 sequence (P02730 1-911): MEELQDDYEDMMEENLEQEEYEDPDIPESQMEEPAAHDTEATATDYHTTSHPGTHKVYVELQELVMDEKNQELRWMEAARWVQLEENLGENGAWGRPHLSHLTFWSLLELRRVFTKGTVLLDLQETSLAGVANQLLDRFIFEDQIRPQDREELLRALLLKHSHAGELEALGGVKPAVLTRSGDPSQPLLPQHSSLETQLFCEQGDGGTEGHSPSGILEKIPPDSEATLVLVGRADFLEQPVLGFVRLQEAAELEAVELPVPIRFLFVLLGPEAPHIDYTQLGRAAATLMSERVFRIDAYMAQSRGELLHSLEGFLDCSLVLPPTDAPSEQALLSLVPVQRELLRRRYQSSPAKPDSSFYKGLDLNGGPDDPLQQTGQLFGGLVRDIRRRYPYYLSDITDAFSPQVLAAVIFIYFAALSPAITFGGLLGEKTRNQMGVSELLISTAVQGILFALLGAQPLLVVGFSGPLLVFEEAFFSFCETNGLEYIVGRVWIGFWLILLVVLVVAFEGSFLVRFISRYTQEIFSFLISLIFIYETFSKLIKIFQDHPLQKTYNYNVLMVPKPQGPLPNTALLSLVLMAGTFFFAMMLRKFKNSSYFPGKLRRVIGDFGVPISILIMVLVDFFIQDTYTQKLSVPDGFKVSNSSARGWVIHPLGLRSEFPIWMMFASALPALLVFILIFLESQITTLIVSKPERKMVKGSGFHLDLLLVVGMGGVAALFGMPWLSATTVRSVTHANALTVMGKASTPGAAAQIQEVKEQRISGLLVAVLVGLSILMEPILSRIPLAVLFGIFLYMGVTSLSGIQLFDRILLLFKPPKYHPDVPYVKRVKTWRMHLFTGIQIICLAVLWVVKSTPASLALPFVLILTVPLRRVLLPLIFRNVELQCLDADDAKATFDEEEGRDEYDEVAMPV
How it was run: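 Washed human RBCs (150 mM KCl, 20 mM HEPES, 24 mM sucrose, pH 6.9) at 0.25% hematocrit, internal Cl− set by nystatin, pretreated ≥2 min with test compound (1% ethanol), loaded with 36Cl (2-10 µCi/ml, 10 min, 0°C), then efflux into ice-cold medium with the same compound level. In 2 mM Cl− medium, no pretreatment and sampling began ≥4 min. Fit to single-site inhibition.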

[2] = target: T1, AE1 (band 3) protein in human red blood cells; assay: Inhibition of 36Cl exchange flux at 0°C after short exposure to WW781; assay type: cell-based; conditions: for rate constant for 36Cl exchange, k: 0°C (control 0.0507); for IC50: read-out: K 1W, 0°C
How it was run: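 Human RBCs loaded with 36Cl (10 min, 0°C) without pretreatment, resuspended in ice-cold medium with test compound (0.25-1.5 µM, 1% ethanol); nystatin equalized Cl− for non-150 mM media, citrate-sucrose replacing Cl−. Rapid-filtration samples were taken mostly before 30 s, never after 45 s. k was the slope of ln(P∞−Pt) versus time. Dissociation constants came from nonlinear least-squares single-site fits and Dixon plots.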

AE1 [3] = assay type: cell-based, human; conditions: at saturating concentrations of WW781, 150 mM Cl− inside and outside
AE1 [4] = conditions: cells with 150 mM Cl− inside and outside; ref Raha et al. 1993; cited from earlier work
[5] = test system: net Cl^− permeability, PCl; conditions: ref Freedman and Novak 1983; cited from earlier work
AE1 [6] = conditions: ref Knauf et al. 1995; cited from earlier work

## CCCCN1C(=O)C(C=CC=CC=C2C(=O)N(c3ccc(S(=O)(=O)O)cc3)N=C2C)C(=O)N(CCCC)C1=O [WW781, [3-methyl-1-p-sulfophenyl-5-pyrazolone-(4)]-[1,3-dibutylbarbituric acid]-pentamethine oxonol]
[1]
  K 2/1W,ECl/K 2/1W,E: 0.12 − 0.15
[1]; Cl−-loaded forms
  K 2/1W,ECl: 1.8 − 2.2
[1]; Ei form
  K 2/1W,Ei: ≤34.
[1]; Eo form of AE1, from K 2/1W,Eo
  free energy difference ΔG^0 between complex 2 and complex 1: -7.6 kJ/mol
[1]; [Cli = o] 5 mM
  K 1W/K eqW: 15.5
[1]; [Cli = o] 150 mM
  K 1W/K eqW: 9.0
  IC50: 0.066 ± 0.012 µM
[1]; [Cli = o] 600 mM
  K 1W/K eqW: 3.8
  IC50: 0.143 ± 0.029 µM
[1]; [Cli] = 150, [Clo] = 2 mM
  K 1W/K eqW: 25.2
  IC50: 0.0055 ± 0.0003 µM
[1]; best-fit straight line, [Cli] = [Clo] (Fig. 10)
  slope of K eqW as a function of [Cl−]: 0.00016 ± 0.00004 μM/mM
[1]; both initial binding and equilibrium association
  preference for the Eo form of AE1 as compared with the Ei form: > 10 fold
[1]; equilibrium binding
  K eqW,Ei/K eqW,Eo: ≥12.
[1]; read-out: K eqW,EIi, mean ± SEM of two experiments
  Ki: 0.28 ± 0.07 µM
[1]; read-out: K eqW,Ei (minimum value), range over both estimates of K eqW,E
  Ki: 0.033 to 0.046 µM
[2]; 0.25 μM WW781, 150 mM Cl− medium
  rate constant for 36Cl exchange, k: 0.0389 s⁻¹
[2]; 0.5 μM WW781, 150 mM Cl− medium
  rate constant for 36Cl exchange, k: 0.0316 s⁻¹
[2]; 1 μM WW781, 150 mM Cl− medium
  rate constant for 36Cl exchange, k: 0.0274 s⁻¹
[2]; 1.5 μM WW781, 150 mM Cl− medium
  rate constant for 36Cl exchange, k: 0.0203 s⁻¹
[2]; initial binding
  K 1W,ECl/K 1W,E: 0.73 − 0.74
  K 1W,Ei/K 1W,Eo: 14.
[2]; [Cli = o] 20 mM, nystatin-treated cells
  IC50: 0.9 ± 0.21 µM
[2]; [Cli = o] 150 mM, mean ± SEM
  IC50: 0.59 ± 0.05 µM
[2]; [Cli = o] 600 mM, nystatin-treated cells, mean ± SEM
  IC50: 0.54 ± 0.1 µM
[2]; [Cli] = 150, [Clo] = 2 mM, mean ± SEM
  IC50: 0.14 ± 0.01 µM
AE1 [3]
  half-time for formation of complex 2: 33 s
AE1 [4]
  k W-AE1,W•AE1 (backward rate constant, complex 2 to complex 1): 0.15 min⁻¹
  k W•AE1,W-AE1 (forward rate constant for formation of complex 2): ~1.1 min⁻¹
[5]
  effect on net Cl− permeability, PCl: increase

## CCCCN1C(=O)C(=CC=CC=CC2C(=O)N(CCCC)C(=O)N(CCCC)C2=O)C(=O)N(CCCC)C1=O [diBA(5)C4, bis-(1,3-dibutylbarbituric acid)-pentamethine oxonol]
AE1 [6]
  inhibition of the transport system: most potent known inhibitor
